ChEMBL document CHEMBL1122942, “Conformationally defined adrenergic agents. 1. Design and synthesis of novel alpha 2 selective adrenergic agents: electrostatic repulsion based conformational prototypes” (J Med Chem, 1985)

Experiments:
[1] = molecular target: T1, Adrenergic receptor alpha-1 (Rattus norvegicus, UniProt P15823+P23944+P43140); experiment: Binding affinity against alpha-1 adrenergic receptor in rat using [3H]prazosin as radioligand
T1 sequence (P15823 whole entry): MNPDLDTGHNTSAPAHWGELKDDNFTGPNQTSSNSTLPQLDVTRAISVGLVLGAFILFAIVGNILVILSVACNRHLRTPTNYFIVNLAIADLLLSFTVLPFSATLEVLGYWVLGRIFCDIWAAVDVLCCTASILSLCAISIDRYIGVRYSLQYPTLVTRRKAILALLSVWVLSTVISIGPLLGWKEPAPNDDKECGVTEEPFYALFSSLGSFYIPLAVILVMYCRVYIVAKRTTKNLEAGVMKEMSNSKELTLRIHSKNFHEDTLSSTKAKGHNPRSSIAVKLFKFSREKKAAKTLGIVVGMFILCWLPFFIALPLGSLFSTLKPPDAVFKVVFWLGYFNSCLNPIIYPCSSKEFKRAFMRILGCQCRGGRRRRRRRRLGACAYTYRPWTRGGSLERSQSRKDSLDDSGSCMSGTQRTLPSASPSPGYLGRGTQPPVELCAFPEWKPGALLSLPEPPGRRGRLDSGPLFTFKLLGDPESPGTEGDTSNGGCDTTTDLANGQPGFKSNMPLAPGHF
T1 sequence (P23944 whole entry): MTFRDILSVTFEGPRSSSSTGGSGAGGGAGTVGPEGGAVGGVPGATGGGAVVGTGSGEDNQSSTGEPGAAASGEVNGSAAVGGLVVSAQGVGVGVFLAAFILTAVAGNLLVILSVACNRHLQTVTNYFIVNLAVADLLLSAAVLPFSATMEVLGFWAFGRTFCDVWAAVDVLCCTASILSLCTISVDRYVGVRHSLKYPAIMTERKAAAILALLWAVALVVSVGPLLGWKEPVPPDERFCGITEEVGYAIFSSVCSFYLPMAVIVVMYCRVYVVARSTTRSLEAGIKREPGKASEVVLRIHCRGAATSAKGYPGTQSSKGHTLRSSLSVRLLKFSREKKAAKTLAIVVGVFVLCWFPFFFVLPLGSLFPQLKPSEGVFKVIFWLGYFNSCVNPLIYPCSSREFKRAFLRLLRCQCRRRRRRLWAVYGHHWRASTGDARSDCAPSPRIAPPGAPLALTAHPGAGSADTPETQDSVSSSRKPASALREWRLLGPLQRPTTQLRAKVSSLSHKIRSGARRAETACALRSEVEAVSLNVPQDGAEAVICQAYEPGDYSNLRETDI
T1 sequence (P43140 whole entry): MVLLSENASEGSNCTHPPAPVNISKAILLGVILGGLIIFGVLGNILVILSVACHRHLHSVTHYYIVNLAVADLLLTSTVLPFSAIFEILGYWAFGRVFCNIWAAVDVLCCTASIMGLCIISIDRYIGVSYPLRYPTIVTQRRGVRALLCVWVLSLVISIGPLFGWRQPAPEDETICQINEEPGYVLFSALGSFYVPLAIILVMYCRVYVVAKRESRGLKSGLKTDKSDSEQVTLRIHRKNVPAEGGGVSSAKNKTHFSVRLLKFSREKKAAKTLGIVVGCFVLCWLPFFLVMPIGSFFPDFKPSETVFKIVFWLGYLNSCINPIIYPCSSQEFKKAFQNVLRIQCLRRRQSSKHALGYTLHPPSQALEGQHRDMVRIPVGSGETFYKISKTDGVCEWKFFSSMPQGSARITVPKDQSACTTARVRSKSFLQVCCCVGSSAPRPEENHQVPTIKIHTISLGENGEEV
Outline: (§1)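 Male Sprague-Dawley rat liver membranes (50-150 µg/mL protein) in 50 mM Tris-HCl pH 7.7 with [3H]prazosin. Incubated 50 min at 25 °C; phentolamine 10^-5 M defined nonspecific binding. At least four concentrations from 10^-10 to 10^-3 M, each in duplicate. Bound ligand was filtered and counted by scintillation.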

[2] = molecular target: Adrenergic receptor alpha (Rattus norvegicus) (UniProt P15823+P23944+P43140+P22086+P19328+P22909); experiment: Relative affinities for Alpha1 and alpha-2 adrenergic receptors in rat
[3] = molecular target: T2, Adrenergic receptor alpha-2 (Rattus norvegicus, UniProt P22086+P19328+P22909); experiment: Binding affinity towards alpha-2 adrenergic receptor in rat using [3H]rauwolscine as radioligand
T2 sequence (P22086 whole entry): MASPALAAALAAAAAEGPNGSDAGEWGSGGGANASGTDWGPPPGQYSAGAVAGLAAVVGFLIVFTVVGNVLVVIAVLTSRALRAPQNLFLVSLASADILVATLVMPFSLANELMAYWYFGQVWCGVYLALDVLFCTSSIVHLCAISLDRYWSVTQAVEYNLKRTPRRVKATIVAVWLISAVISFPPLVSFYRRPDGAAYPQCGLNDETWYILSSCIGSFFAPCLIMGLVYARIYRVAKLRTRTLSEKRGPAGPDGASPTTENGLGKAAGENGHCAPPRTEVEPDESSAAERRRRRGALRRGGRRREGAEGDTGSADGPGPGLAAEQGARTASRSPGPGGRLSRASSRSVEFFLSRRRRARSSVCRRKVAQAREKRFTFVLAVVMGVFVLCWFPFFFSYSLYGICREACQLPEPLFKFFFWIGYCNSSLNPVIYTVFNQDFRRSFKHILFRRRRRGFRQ
T2 sequence (P19328 whole entry): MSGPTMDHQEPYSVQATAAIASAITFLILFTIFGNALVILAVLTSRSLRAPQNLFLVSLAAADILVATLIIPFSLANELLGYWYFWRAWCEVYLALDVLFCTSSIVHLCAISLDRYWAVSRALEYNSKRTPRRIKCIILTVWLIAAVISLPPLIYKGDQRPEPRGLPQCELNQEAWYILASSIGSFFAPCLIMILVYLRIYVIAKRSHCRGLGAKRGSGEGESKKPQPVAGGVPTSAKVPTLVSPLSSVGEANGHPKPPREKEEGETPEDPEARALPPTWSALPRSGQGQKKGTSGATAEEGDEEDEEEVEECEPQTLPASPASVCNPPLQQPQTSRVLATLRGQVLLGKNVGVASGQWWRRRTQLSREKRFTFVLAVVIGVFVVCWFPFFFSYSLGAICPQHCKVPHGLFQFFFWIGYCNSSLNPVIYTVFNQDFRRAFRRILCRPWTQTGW
T2 sequence (P22909 whole entry): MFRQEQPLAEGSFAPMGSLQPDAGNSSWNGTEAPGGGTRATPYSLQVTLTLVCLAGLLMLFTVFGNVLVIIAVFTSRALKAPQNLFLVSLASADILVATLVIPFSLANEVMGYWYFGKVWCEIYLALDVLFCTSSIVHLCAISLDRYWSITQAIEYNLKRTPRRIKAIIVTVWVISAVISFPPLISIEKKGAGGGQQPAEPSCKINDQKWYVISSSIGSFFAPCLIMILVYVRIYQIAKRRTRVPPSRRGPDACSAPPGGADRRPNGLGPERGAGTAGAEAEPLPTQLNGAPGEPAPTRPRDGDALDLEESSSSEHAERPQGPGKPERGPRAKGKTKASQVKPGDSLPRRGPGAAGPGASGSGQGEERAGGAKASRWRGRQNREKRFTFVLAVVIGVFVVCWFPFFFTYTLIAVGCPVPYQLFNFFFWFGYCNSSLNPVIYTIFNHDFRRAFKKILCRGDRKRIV
Outline: as §1, with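 “cerebral cortex” for “liver”, “[3H]rauwolscine.” for “[3H]prazosin.”, “2 h” for “50 min”, “4” for “25”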

NCC1CCc2c1ccc(O)c2O (configuration not stated) was tested, and the Ki [1] was 8.6 µM, the Ratio [2] was 560 and the Ki [3] was 0.015 µM.
CC(C)NCC1CCCc2c1ccc(O)c2O (configuration not stated) was tested, and the Ki [1] was 6.6 µM and the Ki [3] was 4.7 µM.
CNCC1CCCc2c1ccc(O)c2O (configuration not stated) showed a Ki [1] of 7.9 µM and a Ki [3] of 0.044 µM.
Work on CN(C)CC1CCc2cc(O)c(O)cc21 (configuration not stated) yielded a Ki [1] of 13 µM and a Ki [3] of 0.86 µM.
With NCC1Cc2cc(O)c(O)cc21 (configuration not stated) the Ki [1] was 5 µM and the Ki [3] was 0.2 µM.
With CNCC1CCCc2cc(O)c(O)cc21 (configuration not stated) the Ki [1] was 8.7 µM and the Ki [3] was 1.3 µM.
Compound CN(C)CC1CCCc2c1ccc(O)c2O (configuration not stated) has a Ki [1] of 13 µM and a Ki [3] of 0.66 µM.
CCCN(CCC)CC1CCc2c1ccc(O)c2O (configuration not stated) gave a Ki [1] of 7.4 µM, a Ratio [2] of 16 and a Ki [3] of 0.47 µM.
Work on Brc1c(NC2=NCCN2)ccc2nccnc12 [BRIMONIDINE] yielded a Ki [1] of 0.74 µM.
For CCN(CC)CC1CCCc2c1ccc(O)c2O (configuration not stated), the Ki [1] was 3.1 µM, the Ratio [2] was 13 and the Ki [3] was 0.25 µM.
With CC(C)NCC1CCc2cc(O)c(O)cc21 (configuration not stated) the Ki [1] was 11 µM and the Ki [3] was 3.8 µM.
NCC1Cc2c1ccc(O)c2O (configuration not stated) gave a Ki [1] of 16 µM, a Ratio [2] of 98 and a Ki [3] of 0.17 µM.
Work on CN(C)CC1CCc2c1ccc(O)c2O (configuration not stated) yielded a Ki [1] of 6.9 µM, a Ratio [2] of 270 and a Ki [3] of 0.025 µM.
Work on NCC1CCCCc2cc(O)c(O)cc21 (configuration not stated) yielded a Ki [1] of 11 µM and a Ki [3] of 19 µM.
With CCCN(CCC)CC1CCCc2cc(O)c(O)cc21 (configuration not stated) the Ki [1] was 16 µM and the Ki [3] was 0.6 µM.
Compound CN(C)CC1Cc2c1ccc(O)c2O (configuration not stated) has a Ki [1] of 3.3 µM, a Ratio [2] of 160 and a Ki [3] of 0.021 µM.
NCC(O)c1ccc(O)c(O)c1F (configuration not stated) showed a Ki [1] of 25 µM and a Ki [3] of 1.4 µM.
CCN(CC)CC1CCc2c1ccc(O)c2O (configuration not stated) showed a Ki [1] of 3.6 µM, a Ratio [2] of 11 and a Ki [3] of 0.32 µM.
In the case of CN(C)CC1CCCc2cc(O)c(O)cc21 (configuration not stated), the Ki [1] is reported as 13 µM and the Ki [3] is reported as 0.7 µM.
CC(C)NCC1CCc2c1ccc(O)c2O (configuration not stated) gave a Ki [1] of 4.6 µM, a Ratio [2] of 6.9 and a Ki [3] of 0.66 µM.
With CCCN(CCC)CC1CCCc2c1ccc(O)c2O (configuration not stated) the Ki [1] was 7.9 µM and the Ki [3] was 0.18 µM.
With CC(C)NCC1CCCc2cc(O)c(O)cc21 (configuration not stated) the Ki [1] was 14 µM and the Ki [3] was 2.5 µM.
CCNCC1CCCc2c1ccc(O)c2O (configuration not stated) was tested, and the Ki [1] was 7.9 µM, the Ratio [2] was 40 and the Ki [3] was 0.2 µM.
For CCNCC1CCc2c1ccc(O)c2O (configuration not stated), the Ki [1] was 2.5 µM, the Ratio [2] was 20 and the Ki [3] was 0.13 µM.
With NCC1CCCc2c1ccc(O)c2O (configuration not stated) the Ki [1] was 13 µM and the Ki [3] was 0.047 µM.
Compound NCC1CCc2cc(O)c(O)cc21 (configuration not stated) has a Ki [1] of 26 µM and a Ki [3] of 0.52 µM.
With NCC1CCCc2cc(O)c(O)cc21 (configuration not stated) the Ki [1] was 15 µM and the Ki [3] was 5.1 µM.
CCCN(CCC)CC1CCc2cc(O)c(O)cc21 (configuration not stated) gave a Ki [1] of 29 µM and a Ki [3] of 0.69 µM.
NCC(O)c1cc(O)c(O)cc1F (configuration not stated) gave a Ki [1] of 0.65 µM.
CNCC1CCc2c1ccc(O)c2O (configuration not stated) showed a Ki [1] of 2 µM, a Ratio [2] of 290 and a Ki [3] of 0.007 µM.
In the case of NCC1CCCCc2c1ccc(O)c2O (configuration not stated), the Ki [1] is reported as 27 µM, the Ratio [2] is reported as 30 and the Ki [3] is reported as 0.88 µM.
